Active and inactive are the calls of the source. The rule behind the calls is not given here.
Experiments:
N2a [1] = assay: Antiamyloidogenic activity in mouse N2A cells transfected with human APP Swedish mutant assessed as amyloid beta (1 to 42) level at 1 uM after 24 hrs by ELISA relative to control
N2a (Mus musculus) = assay: Cytotoxicity against mouse N2a/APPsw cells assessed as cell viability at 1 uM after 24 hrs by MTT assay relative to control
[2] = Cytotoxicity against mouse RAW264.7 cells assessed as cell viability at 10 uM after 24 hrs by MTT assay relative to control; format: cell-based; conditions: read-out: Activity
Outline: (§1)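 RAW 264.7 cells given 0.5 mg/ml MTT in medium for 4 h, washed with PBS; formazan dissolved in DMSO, shaken 30 min, absorbance read at 570 nm against a 630 nm reference. Viability expressed relative to DMSO control.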

RAW264.7 [3] = assay: Antiinflammatory activity against mouse RAW264.7 cells assessed as LPS-induced nitrate production at 10 uM treated 30 mins before LPS challenge measured after 24 hrs by Griess reagent method relative to control
RAW264.7 [4] = assay: Antiinflammatory activity against mouse RAW264.7 cells assessed as LPS-induced nitrate production at 100 uM treated 30 mins before LPS challenge measured after 24 hrs by Griess reagent method relative to control
[5] = Cytotoxicity against mouse RAW264.7 cells assessed as cell viability at 100 uM after 24 hrs by MTT assay relative to control; format: cell-based; conditions: read-out: Activity
Outline: as §1

N2a [6] = assay: Antiamyloidogenic activity in mouse N2A cells transfected with human APP Swedish mutant assessed as reduction of amyloid beta (1 to 42) level at 100 uM after 24 hrs by ELISA; format: functional, cell-based
N2a [7] = assay: Antiamyloidogenic activity in mouse N2A cells assessed as degradation of amyloid beta (1 to 40) level at 100 uM treated 24 hrs before amyloid beta (1 to 40) challenge measured after 8 hrs by MALDI/TOF analysis; format: functional, cell-based
Outline: (§2)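 Wild-type N2a cells were plated at 100 × 10⁴ cells/well, PBS-washed, and drug-treated in DMEM with 0.2 % FBS. Conditioned medium was collected after 24 h per the legend (18 h per the methods), given NaN₃, spun at 10,000 g, added to an Aβ1–40 + Aβ1–42 mixture, and incubated 8 h at 37 °C. Samples were then given protease inhibitors, spiked with Aβ1–43, and analysed by 4G8/6E10 IP-MALDI-TOF. Values were normalised to cell-free media control; mean and s.d.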

N2a [8] = assay: Antiamyloidogenic activity in mouse N2A cells transfected with human APP Swedish mutant assessed as increase of amyloid beta (1 to 37) level at 100 uM after 24 hrs by ELISA; format: functional, cell-based
N2a [9] = assay: Antiamyloidogenic activity in mouse N2A cells assessed as degradation of amyloid beta (1 to 42) level at 100 uM treated 24 hrs before amyloid beta (1 to 42) challenge measured after 8 hrs by MALDI/TOF analysis; format: functional, cell-based
Outline: as §2

N2a [10] = assay: Antiamyloidogenic activity in mouse N2A cells assessed as reduction of amyloid beta (1 to 42)/(1 to 40) ratio at 100 uM treated 24 hrs before amyloid beta (1 to 42)/(1 to 40) challenge measured after 8 hrs by MALDI/TOF analysis; format: functional, cell-based
Outline: as §2

N2a [11] = assay: Antiamyloidogenic activity in mouse N2A cells transfected with human APP Swedish mutant assessed as increase of amyloid beta (1 to 42) level at 100 uM after 24 hrs by ELISA; format: functional, cell-based
N2a [12] = assay: Antiamyloidogenic activity in mouse N2A cells transfected with human APP Swedish mutant assessed as increase of amyloid beta (1 to 40) level at 100 uM after 24 hrs by ELISA; format: functional, cell-based
N2a [13] = assay: Antiamyloidogenic activity in mouse N2A cells transfected with human APP Swedish mutant assessed as increase of amyloid beta (1 to 42)/(1 to 40) ratio at 100 uM after 24 hrs by ELISA; format: functional, cell-based
N2a [14] = assay: Antiamyloidogenic activity in mouse N2A cells transfected with human APP Swedish mutant assessed as reduction of amyloid beta (1 to 42) level at 0.5 uM after 24 hrs by ELISA; format: functional, cell-based
Outline: (§3)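 N2a/APPsw cells (25 × 10⁴/well, plated 24 h prior) washed with PBS and treated with drug in DMEM with 0.2 % FBS for 24 h. Supernatant got NaN₃ (0.01 % final) and protease inhibitors, was centrifuged, and Aβ1–42 was measured by human sandwich ELISA. Values normalized to DMSO vehicle; mean and s.e.m., at least 4 experiments on separate passages.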

N2a [15] = assay: Antiamyloidogenic activity in mouse N2A cells transfected with human APP Swedish mutant assessed as reduction of amyloid beta (1 to 42) level at 10 uM after 24 hrs by ELISA; format: functional, cell-based
Outline: as §3

N2a [16] = assay: Antiamyloidogenic activity in mouse N2A cells transfected with human APP Swedish mutant assessed as increase of amyloid beta (1 to 37) level at 10 uM after 24 hrs by ELISA; format: functional, cell-based; conditions: in the assay text read “immunoprecipitation MALDI-TOF” for “ELISA”
Outline: (§4)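 N2a cells stably expressing Swedish-mutant human APP, 1 × 10⁶ cells/well, drug-treated 24 h in DMEM with 0.2 % FBS without G418. Conditioned media got NaN₃, protease inhibitors and a ~1 ng/mL Aβ1–43 internal standard, then biotinylated 4G8/6E10 immunoprecipitation and linear-positive MALDI-TOF. Peak heights were normalized to Aβ1–43, then to DMSO control.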

N2a [17] = assay: Antiamyloidogenic activity in mouse N2A cells transfected with human APP Swedish mutant assessed as increase of amyloid beta (1 to 38) level at 10 uM after 24 hrs by ELISA; format: functional, cell-based; conditions: in the assay text read “immunoprecipitation MALDI-TOF” for “ELISA”
Outline: as §4

SMILES | level, % of control at 1 µM (N2a [1]) | viability at 24 h, 1 µM (N2a (Mus musculus)) | viability at 24 h, 10 µM [2] | level, % of control at 10 µM (RAW264.7 [3]) | further results
NC(=O)C(F)c1ccc(-c2ccccc2)c(F)c1 (centres undefined) | 101% | 103% | – | – | –
CCC(C#N)(CC)c1ccc(-c2ccccc2)c(F)c1 | 125% | 97.3% | – | – | –
C[S+]([O-])c1ccc(/C=C2/C=C(CC(=O)O)c3cc(F)ccc32)cc1 (centres undefined) | 95% | – | 104% | 91.6% | –
COc1ccc2c(c1)c(CNCCO)c(C)n2C(=O)c1ccc(Cl)cc1 | 118% | – | 100% | 52.5% | –
N#CC(F)c1ccc(-c2ccccc2)c(F)c1 (centres undefined) | 65.6% | 93.1% | – | – | –
COc1ccc2c(c1)c(CC(=O)NCCc1cccnc1)c(C)n2C(=O)c1ccc(Cl)cc1 | 135% | – | 95.6% | 100% | –
NC(=O)C(F)(F)c1ccc(-c2ccc(F)cc2)c(F)c1 | 109% | 95.9% | 98.8% | 84.1% | –
O=C(OCCBr)C1(c2ccc(-c3ccccc3)c(F)c2)CC1 | – | – | – | – | level, % of control at 100 µM (RAW264.7 [4]): 18.9%; viability at 24 h, 100 µM [5]: 109%
CSc1ccc(/C=C2/C(C)=C(CC(=O)O)c3cc(F)ccc32)cc1 [SULINDAC SULFIDE] | 82.6% | – | – | – | –
O=C(O)C1(c2ccc(-c3ccc(Cl)c(Cl)c3)c(F)c2)CC1 | 125% | – | – | – | viability at 24 h, 100 µM [5]: 19.1%
O=C(O)C1(c2ccc(-c3ccccc3)c(F)c2)CC1 | 69.5% | 103% | – | – | level, % of control at 100 µM (RAW264.7 [4]): 60.7%; viability at 24 h, 100 µM [5]: 101%
O=C(O)C(F)c1ccc(-c2ccccc2)c(F)c1 (centres undefined) | 91.8% | 98.7% | 92.7% | 81.5% | –
O=C(O)C(O)c1ccc(-c2ccccc2)c(F)c1 (centres undefined) | 82.5% | 101% | 89.1% | 59% | –
O=C(OCCBr)C1(c2ccc(-c3ccc(C(F)(F)F)cc3)c(F)c2)CC1 | – | – | – | – | level, % of control at 100 µM (RAW264.7 [4]): 14.7%; viability at 24 h, 100 µM [5]: 113%
CCNC(=O)CC1=C/C(=C/c2ccc(SC)cc2)c2ccc(F)cc21 | 95.7% | – | 104% | 80.4% | –
O=C(O)CC1=C/C(=C/c2ccc(SC(F)(F)F)cc2)c2ccc(F)cc21 | 99.4% | – | 104% | 1.7% | –
COc1ccc2c(c1)c(CC(=O)O)cn2C(=O)c1ccc(Cl)cc1 | 102% | – | 97.9% | 65.9% | –
O=C(OCCO[N+](=O)[O-])C1(c2ccc(-c3ccc(C(F)(F)F)cc3)c(F)c2)CC1 | – | – | – | – | level, % of control at 100 µM (RAW264.7 [4]): 42.8%; viability at 24 h, 100 µM [5]: 128%

SMILES | level, % of control at 1 µM (N2a [1]) | viability at 24 h, 1 µM (N2a (Mus musculus)) | viability at 24 h, 10 µM [2] | level, % of control at 10 µM (RAW264.7 [3]) | further results
O=C(OCCO[N+](=O)[O-])C1(c2ccc(-c3ccc(Cl)c(Cl)c3)c(F)c2)CC1 | – | – | – | – | level, % of control at 100 µM (RAW264.7 [4]): 40%; viability at 24 h, 100 µM [5]: 135%
NC(=O)C(F)c1ccc(-c2ccc(F)cc2)c(F)c1 (centres undefined) | – | 69.1% | 90.6% | 74.7% | –
CC(C(=O)O)c1ccc(-c2ccccc2)c(F)c1 (centres undefined) [FLURBIPROFEN] | 86.6% | – | – | 80.7% | inhibition (N2a [6]): Active; Activity (N2a [7]): Active; Activity (N2a [8]): Active; Activity (N2a [9]): Active; level, % of control at 100 µM (RAW264.7 [4]): 69.1%; Activity (N2a [10]): Active; viability at 24 h, 100 µM [5]: 10.9%
O=C(O)CC1=C/C(=C/c2ccc(C(F)(F)F)cc2)c2ccc(F)cc21 | 91% | – | 100% | 29.2% | –
N#CC(F)(F)c1ccc(-c2ccc(F)cc2)c(F)c1 | 125% | 98.2% | 98.2% | 75.7% | –
NC(=O)C(F)(F)c1ccc(-c2ccccc2)c(F)c1 | 115% | 102% | 100% | 82.2% | –
CCC(C#N)(CC)c1ccc(-c2cccc3ccccc23)c(F)c1 | 105% | 91.6% | 107% | 91.3% | –
O=C(OCCBr)C1(c2ccc(-c3ccc(Cl)c(Cl)c3)c(F)c2)CC1 | – | – | – | – | Activity (N2a [11]): Active; Activity (N2a [12]): Active; Activity (N2a [13]): Active; level, % of control at 100 µM (RAW264.7 [4]): 27.8%; viability at 24 h, 100 µM [5]: 114%
CC(F)(C(=O)O)c1ccc(-c2ccccc2)c(F)c1 (centres undefined) | 98.8% | 101% | 99.7% | 80.8% | –
O=C(O)C(O)c1ccc(-c2ccc(F)cc2)c(F)c1 (centres undefined) | 106% | 99.7% | 102% | 76.3% | –
O=C(OCCO[N+](=O)[O-])C1(c2ccc(-c3ccccc3)c(F)c2)CC1 | – | – | – | – | inhibition (N2a [14]): Active; level, % of control at 100 µM (RAW264.7 [4]): 47.3%; viability at 24 h, 100 µM [5]: 113%
CC1=C(CC(=O)O)c2cc(F)ccc2/C1=C\c1ccc([S+](C)[O-])cc1 (centres undefined) | 100% | – | 104% | 85.7% | inhibition (N2a [15]): Active; Activity (N2a [16]): Active; Activity (N2a [17]): Active
CSc1ccc(/C=C2/C=C(CC(=O)NCc3ccccc3)c3cc(F)ccc32)cc1 | 94.5% | – | 100% | 58.4% | –
O=C(O)C1(c2ccc(-c3ccc(C(F)(F)F)cc3)c(F)c2)CC1 | 99.3% | 97.2% | – | – | level, % of control at 100 µM (RAW264.7 [4]): 62.4%; viability at 24 h, 100 µM [5]: 102%
N#CC(F)c1ccc(-c2ccc(F)cc2)c(F)c1 (centres undefined) | – | 69.4% | 84.5% | 65.3% | –
CCC(CC)(C(=O)O)c1ccc(-c2ccccc2)c(F)c1 | 124% | 95.5% | – | – | –
O=C(O)C1(c2ccc(-c3ccc(F)cc3)c(F)c2)CC1 | 90.4% | 102% | 102% | 86.4% | –
COc1ccc2c(c1)c(CC(=O)Nc1ccc(Cl)cc1)c(C)n2C(=O)c1ccc(Cl)cc1 | 295% | – | 92.2% | 68.6% | –

— ChEMBL document CHEMBL1765072, “Inhibition of amyloidogenesis by nonsteroidal anti-inflammatory drugs and their hybrid nitrates” (J Med Chem, 2011)
